# Results collected from several papers.
# Protocols differ between the studies behind these lines.
# Organism: Leishmania donovani
# Effect on: parasite growth
Structure (SMILES),assay,test system,setting,quantity,result
CCCCCCCC/C=C\CCCCCCCCCCCCOP(=O)([O-])OCC[N+](C)(C)C,resazurin,,"25 µM, 72 h, promastigote",inhibition,106%
C[C@@H]1[C@H](O)[C@@H](C)/C=C/C=C/C=C/C=C/C=C/C=C/C=C/[C@H](O[C@@H]2O[C@H](C)[C@@H](O)[C@H](N)[C@@H]2O)C[C@@H]2O[C@](O)(C[C@@H](O)C[C@@H](O)[C@H](O)CC[C@@H](O)C[C@@H](O)CC(=O)O[C@H]1C)C[C@H](O)[C@H]2C(=O)O,,,promastigote,IC50,135 nM
COc1cc(NC(C)CCCNC(=S)NCCCC(C)Nc2cc(OC)cc3cccnc23)c2ncccc2c1.Cl.Cl (stereo not drawn),resazurin,,promastigote,IC90,20 to 31 µg/mL
C[C@@H]1[C@H](O)[C@@H](C)/C=C/C=C/C=C/C=C/C=C/C=C/C=C/[C@H](O[C@@H]2O[C@H](C)[C@@H](O)[C@H](N)[C@@H]2O)C[C@@H]2O[C@](O)(C[C@@H](O)C[C@@H](O)[C@H](O)CC[C@@H](O)C[C@@H](O)CC(=O)O[C@H]1C)C[C@H](O)[C@H]2C(=O)O,resazurin,,"72 h, promastigote",IC90,1.8 µg/mL
N=C(N)c1ccc(OCCCCCOc2ccc(C(=N)N)cc2)cc1,resazurin,,promastigote,IC50,1 µg/mL
COc1ccccc1-c1n[nH]c2nc(N[C@H]3CC[C@H](NS(=O)(=O)CCCOCCOCCN)CC3)ncc12,,THP-1,"intracellular, amastigote",EC50,24700 nM
c1ccc(-c2nc(N3CCCC3)c3ccccc3n2)nc1,,THP-1,"intracellular, amastigote",IC50,2500 nM
COc1ccccc1-c1n[nH]c2nc(NC3CCN(C(=O)Cc4ccc(OCCOCCNC(=O)OC(C)(C)C)cc4)CC3)ncc12,,THP-1,"intracellular, amastigote",EC50,4510 nM
CCCCCCCCCCCCCCCCOP(=O)([O-])OCC[N+](C)(C)C,resazurin,,"50 µM, 72 h, promastigote",inhibition,100%
COc1ccccc1-c1n[nH]c2nc(NC3CCN(C(=O)Cc4ccc(OCCOCCN)cc4)CC3)ncc12,,,amastigote,EC50,1990 nM
Fc1cccc(Nc2nc(-c3ccccn3)nc3ccccc23)c1,imaging,THP-1,"intracellular, amastigote",IC50,790 nM
C[C@@H]1[C@H](O)[C@@H](C)/C=C/C=C/C=C/C=C/C=C/C=C/C=C/[C@H](O[C@@H]2O[C@H](C)[C@@H](O)[C@H](N)[C@@H]2O)C[C@@H]2O[C@](O)(C[C@@H](O)C[C@@H](O)[C@H](O)CC[C@@H](O)C[C@@H](O)CC(=O)O[C@H]1C)C[C@H](O)[C@H]2C(=O)O,MTT,,"48 h, amastigote",IC90,1800 nM
